Inconclusive results are not listed. Active and inactive are the calls of the source.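 The calls were made as follows, unless noted: active = RAM network inhibition above 8.4% in each of two replicates, 3 SD over the compound average; inconclusive = above 8.4% inhibition in only one replicate; inactive = 8.4% inhibition or less in each replicate.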
Tests used:
[1] = S. cerevisiae growth inhibition in permissive medium (OD615), pilot counter-assay for S. cerevisiae lifespan shortening project, permissive growth control (AID 705;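 active = growth inhibition above 25% in both replicates, a cutoff set 3 SD above the mean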); details: OD615, 24 h, at 10 µM, active compounds read high
How it was run: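 Test system: Saccharomyces cerevisiae strain carrying genetically modified DeaD replicative-lifespan system; buffer or medium: SC raffinose/galactose permissive medium; dosing: one dose 10 µM, DMSO 0.25% final; times: 24 h exposure, 30 °C; measured by: OD at 615 nm; read-out basis: growth inhibition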

[2] = S. cerevisiae growth inhibition in restrictive medium, OD615, pilot screen, restrictive growth control, yeast lifespan reduction project (AID 706;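 active = growth inhibition above a set limit, 3 SD over mean compound inhibition, in both replicates, cut at about 43% in these data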;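 also: modified DeaD lifespan yeast strain shifted to restrictive glucose medium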); details: OD615, 48 h, at 10 µM, active compounds read high
How it was run: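 material = engineered S. cerevisiae DeaD strain | buffer or medium = glucose-based CSMM-D restrictive medium | dosing = one concentration, 10 µM final, 0.25% DMSO | schedule = 4 h pre-growth plus 48 h compound exposure, 30 °C | detection = OD615 absorbance reading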

[3] = doxorubicin toxicity protection in MRP-1 cells – H69AR cells, CellTiter-Glo, duplicate, MRP-1 activator project, pilot screen (AID 807;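 active = viability increase at or above a cutoff of the median across tested compounds plus 3 SD, cut at about 8.5% in these data, passing the limit was not always enough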;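 also: compound pretreatment 18-22 h then 72 h combined with doxorubicin; 0% = doxorubicin alone and 100% = vehicle without doxorubicin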); details: H69AR viability with doxorubicin, CellTiter-Glo luminescence; at 10 µM; active compounds read high
[4] = viability of HCT116 without oncogenic beta-catenin – human colon tumor cells, pilot screen (AID 823;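 active = cell viability at or below a set limit in both duplicate runs, the limit being the all-compound median minus 4 SD, cut at about 23% in these data, passing the limit was not always enough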;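 also: 0% = wells killed by 20 µM Hyamine and 100% = untreated DMSO cell wells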); details: HCT116 beta-catenin knockout viability, CellTiter-Glo, 60 h; at 10 µM; active compounds read low
[5] = viability of PTEN-null HCT116 cells – cell-based, HCT116 clonal line, CellTiter-Glo, pilot screen (AID 824;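 active = viability at or below 27.92% in each of two runs, the all-compound median minus 4 SD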;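 also: 0% = 20 µM Hyamine control and 100% = vehicle cell control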); details: HCT116 PTEN-deleted viability, 60 h, at 10 µM, active compounds read low
[6] = RAM pathway blockade in budding yeast – dse1pr::URA3 reporter, 5-FOA selection, pilot screen (AID 869;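 active = inhibition over a set limit, the all-compound mean plus 3 SD, in both replicate runs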;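 also: 0% = DMSO wells with no growth and 100% = 10 µM 1-NA-PP1 with full growth; RAM network block rescues cells from 5-FOA so hits raise OD615 growth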); details: S. cerevisiae dse1pr::URA3 5-FOA growth, OD615, 2 d; at 10 µM; active compounds read high; strain carries analog-sensitive mutant Cbk1 kinase
[7] = RAM signaling pathway blockade in yeast – S. cerevisiae, Pdr1DBD-CYC8 efflux-inhibited sensitized strain, primary screen (AID 1298);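 also: 0% = DMSO untreated cells without growth and 100% = 10 µM 1-NA-PP1 full growth; higher means more yeast growth rescued from 5-FOA killing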; details: S. cerevisiae cbk1-as DSE1-URA3 strain, 5-FOA growth OD615, 2 d; at 50 µM; active compounds read high

CCCCCn1c(SC(C)C(C)=O)nc2c1c(=O)[nH]c(=O)n2C (stereo not given)
inactive: growth inhibition [1] -25.6% | growth inhibition [2] -33.8% | viability increase [3] -0.88% | viability [4] 94.4% | viability [5] 88% | inhibition [6] 2.36% | RAM network inhibition [7] 2.16%

CC1CCCCN1S(=O)(=O)c1coc(C(N)=O)c1 (stereo not given)
inactive: growth inhibition [1] -12.1% | growth inhibition [2] -13.6% | viability increase [3] -2.18% | viability [4] 105% | viability [5] 96.8% | inhibition [6] 3% | RAM network inhibition [7] 0.05%

CCCC1(C(=O)O)NC(c2ccc(OC)cc2O)C2C(=O)N(c3ccc(OC)cc3)C(=O)C21 (stereo not given)
inactive: growth inhibition [1] -7.46% | growth inhibition [2] 1.98% | viability increase [3] -0.54% | viability [4] 95.8% | viability [5] 91.6% | inhibition [6] 1.48% | RAM network inhibition [7] 2.34%

COC(=O)c1cc(NC2c3ccccc3C(=O)N2c2cccnc2)cc(C(=O)OC)c1 (stereo not given)
inactive: growth inhibition [1] -10.2% | growth inhibition [2] 0.875% | viability increase [3] -4.6% | viability [4] 90.6% | viability [5] 91.4% | inhibition [6] 1.27% | RAM network inhibition [7] 6.35%

CCOC(=O)c1cc(-c2nnc(-c3ccc(Cl)cc3)o2)c(C)nc1C
inactive: growth inhibition [1] -16.3% | growth inhibition [2] -14.2% | viability increase [3] -0.9% | viability [4] 99.7% | viability [5] 93.6% | inhibition [6] 2.19% | RAM network inhibition [7] 2.13%

CCOC(=O)NC(Nc1cc(C)ccn1)(C(F)(F)F)C(F)(F)F
inactive: growth inhibition [1] 0.885% | growth inhibition [2] -3.62% | viability increase [3] -1.93% | viability [4] 104% | viability [5] 100% | inhibition [6] 0.28% | RAM network inhibition [7] -1.18%

CC1CC(C)CN(C(=O)CSc2nnc(-c3ccc(Cl)cc3)o2)C1 (stereo not given)
inactive: growth inhibition [1] -0.98% | growth inhibition [2] -3.64% | viability increase [3] 1.73% | viability [4] 94.1% | viability [5] 89.2% | inhibition [6] 1.4% | RAM network inhibition [7] 7.35%

CC(=O)Oc1cc2c(C(=O)NCc3ccncc3)c(C)oc2c2ccccc12
inactive: growth inhibition [1] -15.1% | growth inhibition [2] -16.8% | viability increase [3] -3.14% | viability [4] 90.9% | viability [5] 95.8% | inhibition [6] 0.64% | RAM network inhibition [7] 8.02%

O=C1N2CN(C(c3ccccc3)c3ccccc3)CN=C2SC1(CO)CO
inactive: growth inhibition [1] -9.07% | growth inhibition [2] -4.68% | viability increase [3] -2.69% | viability [4] 62.9% | viability [5] 74.8% | inhibition [6] 1.88% | RAM network inhibition [7] 1.39%

CCCc1[nH]nc2c1C(C1CCCCC1)C(C#N)=C(N)O2 (stereo not given)
active: viability [4] 12.5% | viability [5] 21.4%
inactive: growth inhibition [1] -4.03% | growth inhibition [2] -0.785% | viability increase [3] -6.54% | inhibition [6] 2.06% | RAM network inhibition [7] 1.58%

CC(=O)c1ccc(OCC(C)C)c(CC(C(N)=O)C(N)=O)c1
inactive: growth inhibition [1] 1.42% | growth inhibition [2] -5.6% | viability increase [3] -1.7% | viability [4] 108% | viability [5] 96.1% | inhibition [6] 1.66% | RAM network inhibition [7] -0.2%

COc1ccc(Cc2nnc(Nc3ccc(C)cc3C)[nH]c2=O)cc1
inactive: growth inhibition [1] -10.4% | growth inhibition [2] -12.6% | viability increase [3] -1.16% | viability [4] 91.2% | viability [5] 94.2% | inhibition [6] 1.08% | RAM network inhibition [7] 7.16%

O=C(c1ccccn1)N(CC1CCCO1)C1(C(=O)NC2CCCCC2)CCCCC1 (stereo not given)
inactive: growth inhibition [1] -4.99% | growth inhibition [2] -10.3% | viability increase [3] -0.31% | viability [4] 85.5% | viability [5] 92.3% | inhibition [6] 1.69% | RAM network inhibition [7] -0.32%

CCOC(=O)N1CCN(C(=O)c2ccc3c(SCC(=O)O)c4c(nc3c2)CCC4)CC1
inactive: growth inhibition [1] -7.38% | growth inhibition [2] 3.22% | viability increase [3] -1.86% | viability [4] 102% | viability [5] 93% | inhibition [6] 0.9% | RAM network inhibition [7] 2.81%

CCOC(=O)c1[nH]c(C)c(C(=O)N(CC)CC)c1C
inactive: growth inhibition [1] -10.8% | growth inhibition [2] -5.69% | viability increase [3] 0.21% | viability [4] 97% | viability [5] 107% | inhibition [6] 1.27% | RAM network inhibition [7] -0.57%

COC(=O)c1ccsc1NC(=O)c1ccc(Cl)s1
inactive: growth inhibition [1] -17.6% | growth inhibition [2] -27.1% | viability increase [3] -6.51% | viability [4] 94.7% | viability [5] 87.9% | inhibition [6] 3.58% | RAM network inhibition [7] 5.89%

O=C(CCS(=O)NCc1ccccc1)NCc1ccccc1 (stereo not given)
inactive: growth inhibition [1] -7.98% | growth inhibition [2] -11.4% | viability increase [3] -2.13% | viability [4] 99.7% | viability [5] 99.9% | inhibition [6] 0.425% | RAM network inhibition [7] 1.51%

O=C(CSCc1ccc(Cl)cc1)c1ccco1
inactive: growth inhibition [1] -9.9% | growth inhibition [2] 0.15% | viability increase [3] 0.59% | viability [4] 96.5% | viability [5] 89.8% | inhibition [6] 0.695% | RAM network inhibition [7] 2.59%

COc1ccccc1N1CCN(C(=O)c2cc3c(=O)n(C)c4ccccc4c3n2C)CC1
inactive: growth inhibition [1] -7.35% | growth inhibition [2] 3.62% | viability increase [3] 2.2% | viability [4] 67.3% | viability [5] 72% | inhibition [6] 0.125% | RAM network inhibition [7] -0.26%

CCCn1c(CN2CCN(C(=O)OCC)CC2)nc2c1c(=O)n(C)c(=O)n2C
inactive: growth inhibition [1] -3.08% | growth inhibition [2] 1.72% | viability increase [3] -2.59% | viability [4] 92.3% | viability [5] 86.5% | inhibition [6] 0.325% | RAM network inhibition [7] 2.5%

CCN1C(=O)CC(N2CCN(c3ccc(Cl)cc3)CC2)C1=O (stereo not given)
inactive: growth inhibition [1] -18.6% | growth inhibition [2] -7.02% | viability increase [3] 1.46% | viability [4] 98% | viability [5] 94.6% | inhibition [6] 1.04% | RAM network inhibition [7] 4.19%

CCNC(=O)CN(c1ccc(CC)cc1)S(C)(=O)=O
inactive: growth inhibition [1] -5% | growth inhibition [2] -18% | viability increase [3] -0.8% | viability [4] 97.9% | viability [5] 106% | inhibition [6] 0.76% | RAM network inhibition [7] 1.88%

Nc1cc(C(=O)c2cccs2)ccc1Cl
inactive: growth inhibition [1] -9.76% | growth inhibition [2] -0.475% | viability increase [3] -1.88% | viability [4] 90.9% | viability [5] 96.7% | inhibition [6] 0.165% | RAM network inhibition [7] 3.24%

CCC(Sc1nccn1C)C(=O)Nc1nnc(C)s1 (stereo not given)
inactive: growth inhibition [1] -21.2% | growth inhibition [2] 2.97% | viability increase [3] 5% | viability [4] 101% | viability [5] 94.2% | inhibition [6] 1.58% | RAM network inhibition [7] 1.93%

CCSc1nnc2c(n1)OC(c1ccc(C(=O)O)cc1)N(C(C)=O)c1ccccc1-2 (stereo not given)
inactive: growth inhibition [1] -10.1% | growth inhibition [2] -2.9% | viability increase [3] -1.34% | viability [4] 107% | viability [5] 100% | inhibition [6] 1.66% | RAM network inhibition [7] 2.35%
